From ChEMBL document CHEMBL3763019, “Discovery of benzenesulfonamide derivatives as potent PI3K/mTOR dual inhibitors with in vivo efficacies against hepatocellular carcinoma” (Bioorg Med Chem, 2016) come the findings set out here.

The term IC50 denotes the midpoint of a concentration-inhibition curve. One may read the inhibition as the drop in the measured response relative to a control, in per cent. One may read the half-life as the time needed for the level to fall by half in the phase considered.

Some results are limits rather than exact numbers.

Series [1] in a line: Cytotoxicity against human HCT116 cells after 72 hrs by MTT assay. Format: functional, cell-based. The note with it: HCT-116, 72 h. The method, boiled down: (§1)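 Log-phase cells at 40,000–50,000 cells/mL in DMEM with 10% FBS and antibiotics were seeded and cultured overnight at 37 °C, 5% CO₂. Compounds were diluted in DMSO/PBS from 10^-4 to 10^-9 M and applied for 72 h. MTT (5 mg/mL stock) was then added for 4 h and absorbance read at 570 nm. IC50 came from nonlinear regression on triplicate wells, averaged.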
A general note: Tetrazolium dyes change colour on reduction, which living cells bring about.

The target of series [2] is T1, Phosphatidylinositol 4,5-bisphosphate 3-kinase catalytic subunit delta isoform (Homo sapiens) (UniProt O00329).
T1 sequence (whole entry): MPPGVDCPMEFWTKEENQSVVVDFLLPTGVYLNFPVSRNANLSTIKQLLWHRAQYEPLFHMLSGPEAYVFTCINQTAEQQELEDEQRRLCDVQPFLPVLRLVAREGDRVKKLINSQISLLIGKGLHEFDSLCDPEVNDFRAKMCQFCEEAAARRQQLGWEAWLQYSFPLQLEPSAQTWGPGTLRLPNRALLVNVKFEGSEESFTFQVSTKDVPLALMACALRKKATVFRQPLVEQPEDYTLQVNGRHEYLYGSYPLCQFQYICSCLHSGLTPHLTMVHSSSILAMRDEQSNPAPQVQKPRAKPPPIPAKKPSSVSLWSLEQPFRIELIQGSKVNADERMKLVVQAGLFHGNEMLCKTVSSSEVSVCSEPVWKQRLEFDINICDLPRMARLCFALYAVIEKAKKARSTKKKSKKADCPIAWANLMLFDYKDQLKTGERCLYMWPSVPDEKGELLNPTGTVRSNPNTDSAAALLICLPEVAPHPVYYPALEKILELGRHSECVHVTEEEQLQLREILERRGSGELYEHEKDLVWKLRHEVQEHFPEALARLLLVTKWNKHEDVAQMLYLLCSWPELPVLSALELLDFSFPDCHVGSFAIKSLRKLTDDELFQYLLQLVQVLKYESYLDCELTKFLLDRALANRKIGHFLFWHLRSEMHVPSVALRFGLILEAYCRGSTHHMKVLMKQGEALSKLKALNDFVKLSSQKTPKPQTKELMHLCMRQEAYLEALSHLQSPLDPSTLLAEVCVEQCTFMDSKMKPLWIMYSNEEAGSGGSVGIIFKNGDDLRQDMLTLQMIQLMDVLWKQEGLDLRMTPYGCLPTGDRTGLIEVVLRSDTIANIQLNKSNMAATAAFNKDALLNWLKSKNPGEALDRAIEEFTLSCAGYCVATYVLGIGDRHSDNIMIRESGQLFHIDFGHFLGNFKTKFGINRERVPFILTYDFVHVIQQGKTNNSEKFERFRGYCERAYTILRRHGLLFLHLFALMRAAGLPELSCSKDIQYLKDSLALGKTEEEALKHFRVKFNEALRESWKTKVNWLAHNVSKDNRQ
As to the kind of experiment: Inhibition of PI3K-delta (unknown origin) using PIP2 as substrate at 10 nM incubated for 1 hr by Kinase-Glo luminescent kinase assay. An outline of the steps:
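Final PIP2 was 50 µM and ATP 25 µM; PI3Kδ was 1.65 nM. Reactions ran 1 h at room temperature, then Kinase-Glo was added for 15 min before reading luminescence. Percent inhibition was derived from RLU. Dose-response used ten 3-fold dilutions (top 100 or 500 nM) in duplicate.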
In general terms: In Kinase-Glo more light means more ATP remaining.

Another series deals with A549. In words: Cytotoxicity against human A549 cells after 72 hrs by MTT assay. The note with it: A549, 72 h. Format: functional, cell-based. An outline of the steps: as §1
Series [3] in a line: Cytotoxicity against human Bel7404 cells after 72 hrs by MTT assay. The series is classed as functional, cell-based. Particulars: BEL-7404, 72 h. An outline of the steps: as §1
Series [4] deals with T2, Phosphatidylinositol 4,5-bisphosphate 3-kinase catalytic subunit beta isoform (Homo sapiens, UniProt P42338). In words: Inhibition of PI3K-beta (unknown origin) at 10 nM after 40 mins by ADP-Glo luminescent kinase assay. An outline of the steps: (§2)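 Final enzyme was PI3Kβ 4.8 nM and PI3Kγ 7.6 nM. ADP-Glo reagent stopped the reaction (40 min), then detection reagent was added (60 min) and luminescence read. Percent inhibition was derived from RLU.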
Target sequence in this assay (P42338 whole entry, looked up, canonical isoform): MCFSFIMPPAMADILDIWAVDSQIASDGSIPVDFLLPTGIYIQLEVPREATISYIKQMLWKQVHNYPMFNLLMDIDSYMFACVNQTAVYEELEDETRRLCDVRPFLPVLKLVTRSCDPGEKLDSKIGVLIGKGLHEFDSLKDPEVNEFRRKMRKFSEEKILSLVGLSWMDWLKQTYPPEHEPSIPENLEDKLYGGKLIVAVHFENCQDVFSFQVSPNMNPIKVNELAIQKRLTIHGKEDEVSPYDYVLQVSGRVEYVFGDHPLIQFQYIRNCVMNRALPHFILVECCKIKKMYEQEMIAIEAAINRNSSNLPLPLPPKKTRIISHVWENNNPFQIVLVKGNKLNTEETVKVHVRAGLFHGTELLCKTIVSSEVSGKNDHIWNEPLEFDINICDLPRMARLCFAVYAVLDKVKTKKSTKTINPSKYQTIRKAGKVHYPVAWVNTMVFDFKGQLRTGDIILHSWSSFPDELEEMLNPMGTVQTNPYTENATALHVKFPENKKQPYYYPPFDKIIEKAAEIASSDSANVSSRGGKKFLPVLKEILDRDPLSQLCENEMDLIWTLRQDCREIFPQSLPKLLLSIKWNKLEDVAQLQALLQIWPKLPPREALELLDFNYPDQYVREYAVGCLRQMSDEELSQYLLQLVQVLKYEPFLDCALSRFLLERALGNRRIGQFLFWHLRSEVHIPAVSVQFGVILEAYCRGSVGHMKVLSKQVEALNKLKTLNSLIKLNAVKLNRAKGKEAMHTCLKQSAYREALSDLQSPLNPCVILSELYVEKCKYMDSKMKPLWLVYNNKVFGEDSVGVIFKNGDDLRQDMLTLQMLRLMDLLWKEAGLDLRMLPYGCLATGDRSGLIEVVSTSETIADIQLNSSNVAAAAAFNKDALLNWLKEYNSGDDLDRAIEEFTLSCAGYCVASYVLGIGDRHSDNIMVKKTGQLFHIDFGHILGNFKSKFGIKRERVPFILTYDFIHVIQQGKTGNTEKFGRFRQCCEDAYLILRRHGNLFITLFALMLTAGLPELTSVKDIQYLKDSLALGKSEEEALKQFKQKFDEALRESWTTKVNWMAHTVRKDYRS
A general note: ADP-Glo first removes unused ATP, then detects ADP through luciferase.

The test system of another series is MDA-MB-231. As to the kind of experiment: Cytotoxicity against human MDA-MB-231 cells after 72 hrs by MTT assay. Format: functional, cell-based. The note with it: MDA-MB-231, 72 h. An outline of the steps:
as §1

Series [5] addresses Phosphatidylinositol 4,5-bisphosphate 3-kinase catalytic subunit alpha isoform (Homo sapiens, UniProt P42336). In words: Inhibition of PI3K-alpha (unknown origin) using PIP2 as substrate incubated for 1 hr by Kinase-Glo luminescent kinase assay.
For series [6], the target named is T3, Phosphatidylinositol 4,5-bisphosphate 3-kinase catalytic subunit gamma isoform (Homo sapiens, UniProt P48736). In words: Inhibition of PI3K-gamma (unknown origin) at 10 nM after 40 mins by ADP-Glo luminescent kinase assay. An outline of the steps:
as §2
Target sequence in this assay (P48736 whole entry, looked up, canonical isoform): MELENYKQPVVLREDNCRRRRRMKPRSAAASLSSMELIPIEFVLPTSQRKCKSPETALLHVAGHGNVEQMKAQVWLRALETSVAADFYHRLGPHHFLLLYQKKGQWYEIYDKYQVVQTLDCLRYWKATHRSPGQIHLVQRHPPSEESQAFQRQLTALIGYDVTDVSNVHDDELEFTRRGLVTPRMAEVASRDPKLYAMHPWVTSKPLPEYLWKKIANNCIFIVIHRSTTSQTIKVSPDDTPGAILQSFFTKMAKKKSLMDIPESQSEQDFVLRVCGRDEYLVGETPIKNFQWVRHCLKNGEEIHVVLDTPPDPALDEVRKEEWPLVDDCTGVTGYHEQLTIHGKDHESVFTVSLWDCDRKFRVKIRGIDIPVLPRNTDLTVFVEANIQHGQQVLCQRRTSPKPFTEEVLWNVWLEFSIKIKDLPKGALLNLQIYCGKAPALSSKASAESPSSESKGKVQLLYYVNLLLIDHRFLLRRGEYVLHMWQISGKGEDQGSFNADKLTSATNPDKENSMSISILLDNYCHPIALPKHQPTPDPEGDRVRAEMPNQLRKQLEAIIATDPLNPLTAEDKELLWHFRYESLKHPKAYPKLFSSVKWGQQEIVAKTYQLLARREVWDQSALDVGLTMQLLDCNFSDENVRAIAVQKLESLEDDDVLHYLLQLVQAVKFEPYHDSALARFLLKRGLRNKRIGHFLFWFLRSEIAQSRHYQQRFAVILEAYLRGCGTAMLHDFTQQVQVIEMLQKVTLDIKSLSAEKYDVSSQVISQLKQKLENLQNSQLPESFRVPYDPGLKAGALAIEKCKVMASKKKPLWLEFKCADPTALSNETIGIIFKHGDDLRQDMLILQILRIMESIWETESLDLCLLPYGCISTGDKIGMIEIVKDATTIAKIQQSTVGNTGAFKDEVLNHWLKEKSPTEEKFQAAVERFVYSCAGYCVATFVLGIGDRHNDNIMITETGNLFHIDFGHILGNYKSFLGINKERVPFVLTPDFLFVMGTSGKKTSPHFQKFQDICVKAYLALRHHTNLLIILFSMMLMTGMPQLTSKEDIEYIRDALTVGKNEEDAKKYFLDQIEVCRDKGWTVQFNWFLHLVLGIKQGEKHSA

Series [7] can be described thus: Antitumor activity against human Bel7404 cells xenografted in BALB/c nude mouse assessed as reduction in tumor volume at 50 mg/kg, po qd for 14 consecutive days relative to control. On the set-up: scale not given: the % may be the effect or the level left. The series is classed as functional, BEL-7404. An outline of the steps: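 Male BALB/c nude mice carried implanted BEL-7404 tumours and were randomized once tumours reached 100–300 mm³ (about 12 days); there were 6 per treated group and 8 controls. Drug in 5% polysorbate 80/water was given orally once daily for 14 days from day 13. Tumour volume (1/2·a·b·b) and body weight were tracked, with sacrifice on day 29. The read-out was relative tumour volume versus vehicle, reported as mean SE.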

The nature of series [8]: Half life in rat liver microsomes. The series is classed as ADME.
The target of series [9] is Phosphatidylinositol 4,5-bisphosphate 3-kinase catalytic subunit delta isoform (Homo sapiens, UniProt O00329). As to the kind of experiment: Inhibition of PI3K-delta (unknown origin) using PIP2 as substrate incubated for 1 hr by Kinase-Glo luminescent kinase assay.
For series [10], the target named is T3, Phosphatidylinositol 4,5-bisphosphate 3-kinase catalytic subunit gamma isoform. In words: Inhibition of PI3K-gamma (unknown origin) after 40 mins by ADP-Glo luminescent kinase assay. The method, boiled down: as §2
Target sequence in this assay (P48736 whole entry, canonical isoform): as the sequence (P48736 whole entry, looked up, canonical isoform) above
For series [11], the target named is T2, Phosphatidylinositol 4,5-bisphosphate 3-kinase catalytic subunit beta isoform. As to the kind of experiment: Inhibition of PI3K-beta (unknown origin) after 40 mins by ADP-Glo luminescent kinase assay. The method, boiled down: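 ADP-Glo reagent stopped the reaction (40 min), then detection reagent was added (60 min) and luminescence read. Percent inhibition was derived from RLU.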
Target sequence in this assay (P42338 whole entry, canonical isoform): as the sequence (P42338 whole entry, looked up, canonical isoform) above

Series [12] deals with Serine/threonine-protein kinase mTOR (Homo sapiens, UniProt P42345). As to the kind of experiment: Inhibition of mTOR kinase (unknown origin) assessed as suppression of ULight-4E-BP1 substrate phosphorylation incubated for 1 hr by lance ultra assay.

Sequence of Phosphatidylinositol 4,5-bisphosphate 3-kinase catalytic subunit alpha isoform (P42336 whole entry, canonical isoform): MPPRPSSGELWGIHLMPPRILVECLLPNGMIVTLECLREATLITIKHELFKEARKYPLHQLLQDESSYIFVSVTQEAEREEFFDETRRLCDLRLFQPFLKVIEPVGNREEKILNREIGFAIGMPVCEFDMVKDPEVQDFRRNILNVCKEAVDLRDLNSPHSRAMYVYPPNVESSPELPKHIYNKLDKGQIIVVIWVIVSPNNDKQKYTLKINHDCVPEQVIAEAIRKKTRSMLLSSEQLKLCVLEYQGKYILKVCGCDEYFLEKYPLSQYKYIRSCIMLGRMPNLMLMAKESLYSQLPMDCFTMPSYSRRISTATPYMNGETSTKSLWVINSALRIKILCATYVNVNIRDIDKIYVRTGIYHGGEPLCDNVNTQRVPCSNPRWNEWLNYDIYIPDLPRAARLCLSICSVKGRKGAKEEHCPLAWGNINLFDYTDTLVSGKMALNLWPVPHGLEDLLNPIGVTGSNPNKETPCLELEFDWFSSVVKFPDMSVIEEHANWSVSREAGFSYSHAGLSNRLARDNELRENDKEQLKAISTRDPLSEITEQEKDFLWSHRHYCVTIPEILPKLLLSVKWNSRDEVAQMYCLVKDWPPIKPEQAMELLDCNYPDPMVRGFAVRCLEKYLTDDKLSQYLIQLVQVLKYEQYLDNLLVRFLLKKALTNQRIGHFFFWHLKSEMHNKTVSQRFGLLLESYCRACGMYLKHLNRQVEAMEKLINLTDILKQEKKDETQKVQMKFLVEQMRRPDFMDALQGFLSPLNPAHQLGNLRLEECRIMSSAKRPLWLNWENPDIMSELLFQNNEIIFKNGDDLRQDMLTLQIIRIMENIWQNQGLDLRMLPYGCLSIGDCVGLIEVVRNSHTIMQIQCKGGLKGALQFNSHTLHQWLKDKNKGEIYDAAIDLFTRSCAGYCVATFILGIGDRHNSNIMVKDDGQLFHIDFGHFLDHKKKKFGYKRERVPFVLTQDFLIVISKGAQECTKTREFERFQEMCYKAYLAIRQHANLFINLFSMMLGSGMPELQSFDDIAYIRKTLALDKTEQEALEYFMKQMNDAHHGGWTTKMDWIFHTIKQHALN

`COc1ncc(-c2ccc3nccc(C#CCN(C4CCCCC4)C4CCCCC4)c3c2)cc1NS(=O)(=O)c1ccc(F)cc1F`: the IC50 in [1] was 11.7 µM; in the series on A549, 12 µM; in series [3] it was 6.1 µM; in the series with MDA-MB-231, 27.7 µM; in [5] it was above 0.1 µM. For the same molecule, the inhibition worked out at 3.2% in [2], 13% in series [4] and 10% in series [6].
As for `COc1ncc(-c2ccc3nccc(C#CCN4CCCCC4)c3c2)cc1NS(=O)(=O)c1ccc(F)cc1F`, the half-maximal inhibitory concentration (IC50) was found to be 3.61 µM in series [1]; 1.81 µM in the series on A549; 2.3 µM in [3]; 10.3 µM with MDA-MB-231; 0.037 µM in [5]. Further, the inhibition turned out to be 3% in series [2], 1.4% in series [4] and 55% in series [6].
For `COc1ncc(-c2ccc3nccc(C#CCN4CCC(C)CC4)c3c2)cc1NS(=O)(=O)c1ccc(F)cc1F`, the IC50 in [1] stood at 4.02 µM; with A549, 2.9 µM; in series [3], 1.55 µM; in the series on MDA-MB-231, 7.99 µM; in [5], 0.07 µM. Besides, the inhibition in series [2] amounted to 7.7%; in series [4], 5.8%; in series [6] it was 49%.
Turning to `CNC(=O)c1cc(Oc2ccc(NC(=O)Nc3ccc(Cl)c(C(F)(F)F)c3)cc2)ccn1` [SORAFENIB], the Activity in series [7] is given as 44%.
On to `COc1ncc(-c2ccc3nccc(C#CCN(C)C)c3c2)cc1NS(=O)(=O)c1ccc(F)cc1F`, for which the IC50 was 1.08 µM in series [1]; 0.11 µM in the series on A549; 0.23 µM in series [3]; 1.67 µM in the series on MDA-MB-231; 0.0037 µM in series [5]. Besides, the inhibition in [2] worked out at 6.1%; in series [4], 41%; in series [6] it was 81%. In [8], this molecule returned a half-life of 18.8 min.
`CCN(CC)CC#Cc1ccnc2ccc(-c3cnc(OC)c(NS(=O)(=O)c4ccc(F)cc4F)c3)cc12`: the half-inhibitory concentration (IC50) in [1] stood at 2.27 µM; in the series on A549, 2.43 µM; in series [3], 0.3 µM; in the series on MDA-MB-231 it was 2.68 µM; in series [5], 0.033 µM. Also, the inhibition in [2] turned out to be 1.2%; in [4] it was 21%; in [6], 68%.
As to `COc1ncc(-c2ccc3nccc(C#CCN(C)CCO)c3c2)cc1NS(=O)(=O)c1ccc(F)cc1F`, the half-inhibitory concentration (IC50) came to 1.15 µM in series [1]; 1.01 µM in the series with A549; 0.08 µM in series [3]; 2.8 µM in the series with MDA-MB-231; 0.0039 µM in series [5]. Also, the inhibition was 16% in [2], 57% in series [4] and 90% in series [6]. In addition, the half-life in series [8] worked out at 28.4 min.
In the case of `CCOC(=O)N1CCN(CC#Cc2ccnc3ccc(-c4cnc(OC)c(NS(=O)(=O)c5ccc(F)cc5F)c4)cc23)CC1`, the half-maximal inhibitory concentration (IC50) in [1] is 1.39 µM; in [9], 0.019 µM; in series [10] it was 0.004 µM; in the series on A549, 0.11 µM; in series [11], 0.023 µM; in series [3], 0.48 µM. The values for the half-inhibitory concentration (IC50) (in [12]; in the series on MDA-MB-231; in series [5]) were 0.0099 µM, 3.81 µM and 0.0055 µM, respectively. Moreover, the inhibition in series [2] was 20.7%; in [4] it was 30%; in [6] it was 82%. In addition, the half-life in [8] worked out at 46.5 min.
Take `COc1ncc(-c2ccc3nccc(C#CCN4CCOCC4)c3c2)cc1NS(=O)(=O)c1ccc(F)cc1F`: the half-maximal inhibitory concentration (IC50) in [1] stood at 0.51 µM; in the series with A549, 0.24 µM; in [3], 0.04 µM; in the series with MDA-MB-231, 1.99 µM; in series [5], 0.0021 µM. In addition, the figures for the inhibition in series [2], in [4] and in series [6] were 35%, 70% and 96%, respectively. Besides, the half-life in series [8] was found to be 36.9 min.
Regarding `COc1ncc(-c2ccc3nccc(C#CCN(C)C)c3c2)cc1NS(=O)(=O)c1ccc(F)cc1`, the half-inhibitory concentration (IC50) was found to be 1.34 µM in series [1]; 0.97 µM in the series with A549; 1.16 µM in [3]; 2.08 µM in the series with MDA-MB-231; 0.032 µM in series [5]. Besides, the inhibition turned out to be 10% in [2], 17% in series [4] and 70% in series [6].
Take `COc1ncc(-c2ccc3nccc(-c4ccnnc4)c3c2)cc1NS(=O)(=O)c1ccc(F)cc1F` [OMIPALISIB]: the IC50 was found to be 0.01 µM in series [1]; 0.0006 µM in [10]; 0.6 µM in the series on A549; 0.01 µM in [3]; 0.13 µM with MDA-MB-231.
As to `COc1ncc(-c2ccc3nccc(C#CCN4CCCCC4C)c3c2)cc1NS(=O)(=O)c1ccc(F)cc1F` (centres undefined), the half-inhibitory concentration (IC50) in series [1] amounted to 4.52 µM; in the series on A549, 1.35 µM; in series [3], 1.14 µM; in the series with MDA-MB-231, 4.73 µM; in [5] it was 0.061 µM. The inhibition in [2] amounted to 4.6%; in [4] it was 11%; in [6], 59%.
